Assay outcomes (PubChem)
An excerpt weighted towards active compounds, which were near 3.3% of everything screened.
SIAE inh = human SIAE inhibitors, primary screen, biochemical, fluorescence polarization, FP-Rh probe, 1536-well HTS. Sialate O-acetylesterase (Homo sapiens), Q9HAT2. SIAE FP-Rh probe binding. inhibition, % at 9.66 µM. 370,000 compounds, 0.69% hits. AID 1053197, 2014;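 active = inhibition above a cutoff: mean of compounds within the control limits plus 3 SD of those, cut at about 17% in these data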;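 note: 0% = plate median of compound wells and 100% = probe without SIAE protein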
rCAG RNA binder = binders of r(CAG) RNA repeats, primary screen, biochemical, fluorescence; r(CAG) RNA repeat, TO-PRO-1 dye displacement fluorescence; inhibition, % at 3 µM; 370,000 compounds, 1.3% hits; AID 651821, 2012;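 active = inhibition above the plate cutoff, the mean of all test compounds on that plate plus 3 SD, cut at about 35% in these data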;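 note: 0% = DMSO alone and 100% = 100 µM mitoxantrone as full dye displacement; higher means more dye released from RNA so lower well fluorescence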
mABHD4 FP = ABHD4 inhibitors, primary screen, biochemical, fluorescence polarization, mouse | inhibition, % at 8.92 µM | (Lyso)-N-acylphosphatidylethanolamine lipase (Mus musculus), Q8VD66 | 370,000 compounds, 0.54% hits | purified mABHD4, FP-Rh probe fluorescence polarization;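 active = inhibition exceeding the mean over every tested compound plus 3 SD, cut at about 30% in these data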;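 note: 0% = plate median of compound wells and 100% = S159A mutant with DMSO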
Target sequence (Q8VD66 whole entry, looked up): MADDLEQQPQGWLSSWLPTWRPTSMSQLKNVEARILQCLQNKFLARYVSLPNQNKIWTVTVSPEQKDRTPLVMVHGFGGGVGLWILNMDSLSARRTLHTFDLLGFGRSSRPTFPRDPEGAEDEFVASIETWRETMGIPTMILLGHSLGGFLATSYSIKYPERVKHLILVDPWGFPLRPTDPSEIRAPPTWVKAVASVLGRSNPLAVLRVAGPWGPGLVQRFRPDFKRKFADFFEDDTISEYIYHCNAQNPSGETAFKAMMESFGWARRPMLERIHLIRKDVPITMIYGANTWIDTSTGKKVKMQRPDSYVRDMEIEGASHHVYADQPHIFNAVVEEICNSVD
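Assay system: mABHD4 protein; medium: HEPES pH 7.0, NaCl, Pluronic buffer; dosing: 8.92 µM, single dose; schedule: 45 min + 60 min at 25 °C; signal: FP readout, ex 525 nm / em 598 nm; read-out: normalized percent inhibition of probe labeling; repeats: single replicate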
HTRA1 inh = HTRA1 serine protease inhibitors, primary screen, biochemical, fluorescence polarization, HTS; Q92743; AID 504803, 2011; 340,000 compounds, 0.5% hits; inhibition, % at 5.96 µM; recombinant HTRA1, FP-rhodamine activity-based probe; in the data active = inhibition above about 36%;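 note: 0% = enzyme with DMSO and 100% = wells lacking enzyme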
PRMT1 FP inh = PRMT1 methyltransferase inhibitors, primary screen, biochemical, fluorescence polarization; Protein arginine N-methyltransferase 1 (Homo sapiens), Q99873; recombinant PRMT1, activity-based probe fluorescence polarization; inhibition, % at 2.79 µM; 370,000 compounds, 1.3% hits;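 active = inhibition above about 21% made by adding two undisclosed values, limit read from the data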
Target sequence (Q99873 whole entry, looked up): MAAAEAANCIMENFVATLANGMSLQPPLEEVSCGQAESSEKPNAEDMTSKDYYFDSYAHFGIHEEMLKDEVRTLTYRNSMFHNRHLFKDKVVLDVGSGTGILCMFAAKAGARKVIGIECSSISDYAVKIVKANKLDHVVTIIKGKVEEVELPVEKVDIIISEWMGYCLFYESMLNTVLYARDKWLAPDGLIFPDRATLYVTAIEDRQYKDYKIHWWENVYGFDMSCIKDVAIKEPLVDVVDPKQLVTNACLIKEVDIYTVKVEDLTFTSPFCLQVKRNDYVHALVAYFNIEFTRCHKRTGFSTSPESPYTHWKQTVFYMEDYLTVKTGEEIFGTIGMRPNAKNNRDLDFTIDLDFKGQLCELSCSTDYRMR
PRMT1 confirm = PRMT1 methyltransferase inhibitors, confirmation, biochemical, fluorescence polarization, triplicate; recombinant His-PRMT1, activity-based probe fluorescence polarization; inhibition, % at 2.79 µM; 3,300 compounds, 42% hits; shares compounds with PRMT1 FP inh;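 active = mean inhibition across replicates above the hit cutoff derived for the earlier primary screen, cut at about 22% in these data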
An asterisk follows results filed as active; x = no result given.

SMILES | SIAE inh | rCAG RNA binder | mABHD4 FP | HTRA1 inh | PRMT1 FP inh | PRMT1 confirm
Clc1cccc(Cc2c(-c3ccco3)nc3ccc(Cl)cn23)c1 | 5.8 | 25.9 | 6.8 | x | 47.0* | 17.1
Cc1oc(=O)c(NC(=O)c2ccc(Cl)cc2)cc1C(=O)c1ccccc1 | 5.1 | 6.2 | -5.8 | -19.1 | 42.0* | 21.0
CC(C)NC(=O)NC1CCN(CC(=O)Nc2ccc3c(c2)OCCO3)CC1 | -5.2 | 3.3 | 4.6 | x | 4.2 | x
COc1ccc(N=c2scc(-c3ccc(OC)cc3)n2CCO)cc1 | 9.1 | -4.7 | 6.2 | 1.4 | 35.9* | 8.1
S=c1[nH]c(-c2ccccc2)cs1 | 0.1 | -0.2 | 5.0 | -11.0 | 30.1* | 6.1
O=C(Sc1cccc2cccnc12)c1ccc(F)cc1 | -2.2 | 2.2 | -2.8 | x | 26.9* | 27.5*
CCOC(=O)c1c(NC(=O)COC(=O)c2cnccn2)sc(C(=O)NC)c1C | -0.6 | 2.8 | -2.4 | 3.4 | -1.8 | x
Cc1ccc(C2CC(=O)N3CN(Cc4ccco4)CSC3=C2C#N)cc1 (stereo not drawn) | 0.8 | 21.5 | 10.5 | -2.7 | 39.2* | 4.0
COC[C@@H]1CCCN1c1cccc2c1S(=O)(=O)N(C1CC1)CCCO2 | 4.7 | 3.1 | 8.5 | x | 2.5 | x
COC(=O)C1=C(C)N(C)C(=NCc2ccc3c(c2)OCO3)NC1c1ccccc1 (stereo not drawn) | 4.7 | 9.1 | 2.9 | x | -3.7 | x
CCOC(=O)c1c(-c2ccc(C)o2)csc1NC(=O)CN1CCCCC1 | 3.0 | -3.2 | -2.3 | -23.5 | 43.4* | 9.0
CCCn1c2ccccc2c2nnc(SCC(=O)OC)nc21 | -10.7 | 1.8 | -8.4 | 3.8 | 6.3 | x
Cc1ccc(S(=O)(=O)n2nc(-c3ccco3)nc2SCc2ccccc2)cc1 | 3.5 | 9.2 | -8.0 | 3.7 | 25.4* | 12.3
CCOC(=O)c1c(N)sc(N)c1C(=O)OCC | 7.2 | 9.1 | -1.2 | 5.8 | 30.6* | 55.8*
Cc1ccc(N)cc1O | -0.6 | 3.4 | 26.5 | 5.4 | 39.1* | -0.3
O=C(Nc1ccccc1)C(Cl)C(=O)c1ccccc1 (stereo not drawn) | 2.5 | -0.8 | 0.9 | -2.5 | 61.9* | 79.0*
O=C(CCN1C(=O)S/C(=C\c2ccc(Cl)cc2)C1=O)Nc1ccc(C(=O)O)cc1 | 1.3 | -1.4 | -5.2 | 6.0 | 0.7 | x
NC(=O)C1CCN(C2CC(=O)NC2=O)CC1 (stereo not drawn) | -8.4 | 0.2 | -7.8 | 2.3 | 64.3* | -2.1
O=C(Nc1ccc(F)cc1)N[C@@H]1C[C@@H]2O[C@H](CO)CC[C@@H]2O[C@@H]1CCc1ccc(C2=CCCC2)cc1 | -8.1 | 4.2 | -13.4 | x | 1.9 | x
COc1cc(OC)cc(C(=O)NC(=S)NNC(=O)c2cnccn2)c1 | -1.4 | 0.8 | 9.8 | 7.3 | -0.5 | x
O=C(CSC(=O)c1ccccc1)Nc1ccccc1F | 7.8 | 1.6 | 4.0 | -1.1 | 29.4* | 25.9*
COc1ccc(-c2cc3nc(NCC4CCCCC4)n(C)c(=O)c3s2)cc1OC | -28.5 | 1.9 | -0.7 | x | -0.1 | x
N#CC1=C2SCN(Cc3ccco3)CN2C(=O)CC1c1c(F)cccc1Cl (stereo not drawn) | 8.1 | 21.7 | 6.1 | -8.9 | 52.2* | 7.7
COC(=O)C1=C(C)N(C)C(=NCC2CC2)NC1c1ccc(Cl)cc1 (stereo not drawn) | 10.6 | 5.6 | 1.9 | x | 0.2 | x
CN1C2C=CC(=O)C1C1C(=O)N(c3ccccc3)C(=O)C12 (stereo not drawn) | 1.1 | 0.9 | -0.6 | x | 28.1* | 2.3
SMILES | SIAE inh | rCAG RNA binder | mABHD4 FP | HTRA1 inh | PRMT1 FP inh | PRMT1 confirm
Cc1ccc(N2C(=O)C3C4C=CC(CNC(=S)Nc5ccc(F)cc5)(O4)C3C2=O)cc1 (stereo not drawn) | 2.6 | 4.6 | 0.8 | -8.2 | 80.4* | 40.9*
COC(=O)[C@]12C[C@H](CC(=O)N3CCN(C(=O)c4ccco4)CC3)C(=O)N(Cc3ccc(Cl)cc3Cl)C1=C[C@H](COCc1ccccc1)O[C@@H]2C | -6.8 | 10.8 | -11.2 | x | -3.6 | x
CCCCc1c(-c2ccccc2OC)ncn1Cc1ccccc1Cl | 3.4 | -1.0 | 10.7 | x | 0.0 | x
CCCCCCC(=O)N(O)C1CC(=O)N(c2ccc(Br)cc2)C1=O (stereo not drawn) | -4.2 | 19.4 | 4.6 | -39.4 | 41.9* | 72.8*
C=CCn1c(SC(F)F)nc2scc(-c3ccco3)c2c1=O | 5.9 | 10.3 | -20.3 | -13.6 | 63.7* | -1.1
CSc1nnc(-c2ccccc2)c(-c2ccccc2)n1 | -3.6 | -3.5 | -1.7 | -2.4 | -0.1 | x
Cc1ccc(NC(=S)N=Nc2c(O)[nH]c3ccccc23)cc1 | -6.4 | 29.1 | 8.8 | 9.3 | -5.0 | x
Cc1cc(C)cc(C(=O)OCCCN(C)C2CN(Cc3cn(Cc4ccccc4F)nn3)S(=O)(=O)C2)c1 (stereo not drawn) | 1.7 | 4.8 | 0.4 | x | 1.8 | x
COC(=O)c1ccc(N2C(=O)CC(SCC(=O)Nc3ccc(OC)cc3)C2=O)cc1 (stereo not drawn) | 2.0 | 4.2 | 4.7 | -4.5 | 52.8* | 48.6*
COc1ccc(-n2c(C)c3c(OC)cccc(=O)c3c2C)cc1 | -1.5 | 11.3 | 15.3 | 13.6 | 13.9 | x
COC(=O)C[C@H]1CC[C@H]2[C@H](COc3ccc(NC(=O)c4cccs4)cc3C(=O)N2C)O1 | 3.6 | 0.5 | 13.5 | x | -0.6 | x
Cc1cc(C)cc(N2C(=O)C=CC2=O)c1 | -4.5 | 6.5 | -1.1 | -5.4 | 80.2* | 96.4*
CCNc1cccc2c1C(=O)N(C)C2=O | -1.2 | -42.1 | -0.3 | -1.2 | 43.6* | 46.1*
OCCC1CN(Cc2cnc(-c3ccc(Cl)cc3)nc2)CCN1C1CCCC1 (stereo not drawn) | 4.4 | -8.5 | -0.3 | 2.5 | -0.9 | x
COc1ccc2c(c1)[C@@H](NC(=O)c1ccncc1)[C@@H]1Cc3ccccc3[C@H]21 | -0.1 | 3.2 | -8.0 | x | -1.5 | x
O=C(NCc1n[nH]c(=S)n1-c1cccc(Cl)c1)c1ccc(S(=O)(=O)N2CCCC2)cc1 | 3.2 | 10.4 | 0.3 | 2.8 | 3.7 | x
Cc1ccc2c(c1)[C@H]1[C@H](CO2)[C@H](c2ccccc2)[C@]2(C)C(=O)N(Cc3ccc(F)cc3)CC(=O)N12 | -6.0 | -166.9 | -11.2 | -30.3 | 38.2* | 10.8
CCOc1cccc(N2C(=O)CC(N3CCC(C(N)=O)(N4CCCCC4)CC3)C2=O)c1 (stereo not drawn) | -0.3 | 2.3 | -4.6 | -1.8 | 40.3* | -0.3
O=C1NNC(c2ccccc2)=N/C1=C\c1ccccc1Cl | -1.8 | 8.1 | 3.3 | -15.9 | -0.7 | x
Cc1ccc2cc(CN(C(=O)c3ccco3)c3ccccc3)c(=O)[nH]c2c1 | -7.6 | 5.8 | -11.3 | 2.8 | 52.6* | -6.2
